This is an account of results in ChEMBL document CHEMBL1128446, “Pyrazinoic acid esters with broad spectrum in vitro antimycobacterial activity” (1995).

≈ marks a conversion by molar mass, not a printed value.

The test system of one experiment is Mycobacterium tuberculosis. Kind of experiment: Minimum Inhibitory Concentration against Mycobacterium tuberculosis ATCC 35828 PZA resistant form. It counts as functional. An outline of the steps:
(§1)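 Broth macrodilution in tubes of modified Middlebrook 7H10 broth (agar and malachite green omitted) with 10% OADC and 0.05% Tween 80 at pH 5.8. Cultures were grown 3 days at 37 °C on a rotary shaker, then diluted with 7H10 broth to 1 Klett unit/mL. Stocks were made in water or DMSO and filter-sterilised; 2-fold serial dilutions were tested. Tubes shaken 7–10 days at 37 °C, with a drug-free control. MIC = lowest concentration (μg/mL) with no visible turbidity.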
What is called MIC is the smallest concentration in the dilution series that meets the test's criterion for growth inhibition. Read a low MIC as inhibition by little substance. As to `CCCCCCCC(C)OC(=O)c1cnc(Cl)cn1` (centres undefined), the MIC is 2 µg/mL (≈ 7.02 µM).

With `CCCCOC(=O)c1cnc(Cl)cn1`, the MIC was determined as 0.5 µg/mL (≈ 2.33 µM).

In the case of `CCCCCCCCCCOC(=O)c1cnccn1`, 0.25 µg/mL (≈ 0.946 µM) was the least that counted as inhibitory (MIC).

As for `COC(=O)c1cnccn1`, 64 µg/mL (≈ 463 µM) was the least that counted as inhibitory (MIC).

In turn, `CC(C)COC(=O)c1cnc(Cl)cn1` yielded an MIC of 2 µg/mL (≈ 9.32 µM). This MIC is about 32-fold lower than that of the compound before.

`CCCCCC(C)OC(=O)c1cnc(Cl)cn1` (centres undefined) showed an MIC of 0.06 µg/mL (≈ 0.234 µM).

As to `CCCCCCCCC(C)OC(=O)c1cnc(Cl)cn1` (centres undefined), the MIC is less than 0.03 µg/mL.

Take `O=C(OCc1ccccc1)c1cnccn1`: the lowest concentration to inhibit growth (MIC) was 2 µg/mL (≈ 9.34 µM).

`CCCCCCCCCCCOC(=O)c1cnc(Cl)cn1` returned an MIC of 0.5 µg/mL (≈ 1.6 µM).

Compound `CCCCCCCCCCOC(=O)c1cnc(Cl)cn1` showed an MIC of 0.5 µg/mL (≈ 1.67 µM).

In turn, `CCCCCCCCCOC(=O)c1cnc(Cl)cn1` showed an MIC of less than 0.03 µg/mL.

Compound `CCCCCCCCCCCCCCCOC(=O)c1cnccn1` had an MIC of 1 µg/mL (≈ 2.99 µM).

`Cc1cnc(C(=O)O)cn1` returned a minimal inhibitory concentration (MIC) greater than 64 µg/mL.

In turn, `O=C(Oc1c(Br)cc(Br)cc1Br)c1cnccn1` gave an MIC of 32 µg/mL (≈ 73.2 µM).

`O=C(O)c1cnc(Cl)cn1`: the minimum inhibitory concentration (MIC) worked out at 64 µg/mL (≈ 404 µM). Compared with the last compound, the MIC is about 2-fold higher.

For `Cc1cc(C(C)(C)C)c(OC(=O)c2cnccn2)c(C(C)(C)C)c1`, the MIC came to 128 µg/mL (≈ 392 µM).

Consider `O=C(Oc1ccc(F)cc1)c1cnccn1`, for which the minimal inhibitory concentration (MIC) amounted to 16 µg/mL (≈ 73.3 µM).

The compound `CCCCCCCCOC(=O)c1cnc(Cl)cn1` came in with an MIC of less than 0.03 µg/mL.

Take `CCCCCOC(=O)c1cnc(Cl)cn1`: the MIC was determined as 0.12 µg/mL (≈ 0.525 µM).

Consider `CC(C)COC(=O)c1cnccn1`, for which the MIC is 64 µg/mL (≈ 355 µM).

`CCOC(=O)c1cnc(Cl)cn1` gave an MIC greater than 16 µg/mL.

`COC(=O)c1cnc(Cl)cn1` gave an MIC of 16 µg/mL (≈ 92.7 µM).

As for `CCCCCCC(C)OC(=O)c1cnc(Cl)cn1` (centres undefined), the lowest concentration to inhibit growth (MIC) was 0.5 µg/mL (≈ 1.85 µM).

As to `CCCCCCCCCCCC(C)OC(=O)c1cnc(Cl)cn1` (centres undefined), the lowest concentration to inhibit growth (MIC) was 0.5 µg/mL (≈ 1.47 µM).

`CCCCCCCCCC(C)OC(=O)c1cnc(Cl)cn1` (centres undefined) displayed an MIC of 1 µg/mL (≈ 3.2 µM).

`CCCCCC(CC)OC(=O)c1cnc(C)cn1` (centres undefined) came in with a minimum inhibitory concentration (MIC) of 1 µg/mL (≈ 3.99 µM).

`O=C(OCc1ccccc1)c1cnc(Cl)cn1`: it took 1 µg/mL (≈ 4.02 µM) to inhibit growth (MIC).

On to `CC(C)(C)OC(=O)c1cnc(Cl)cn1`, for which inhibition of growth (MIC) required 0.5 µg/mL (≈ 2.33 µM).

On to `O=C(Oc1cccc2ccccc12)c1cnccn1`, for which the MIC was 8 µg/mL (≈ 32 µM).

`C=CCOC(=O)c1cnc(Cl)cn1` displayed an MIC of 2 µg/mL (≈ 10.1 µM).

Compound `CCCOC(=O)c1cnc(Cl)cn1` returned an MIC of 0.25 µg/mL (≈ 1.25 µM).

For the compound `CCCCCCCOC(=O)c1cnc(Cl)cn1`, the minimum inhibitory concentration (MIC) is less than 0.03 µg/mL.

`CCCCCCOC(=O)c1cnc(Cl)cn1` yielded a minimum inhibitory concentration (MIC) of 0.5 µg/mL (≈ 2.06 µM).

For the compound `NC(=O)c1cnccn1` [PYRAZINAMIDE], the MIC is 2050 µg/mL (≈ 16600 µM). This MIC lies about 4100-fold higher than the previous one.

In turn, `O=C(O)c1cnccn1` [PYRAZINOIC ACID] displayed an MIC of 32 µg/mL (≈ 258 µM).

The next experiment concerns Mycobacterium tuberculosis. Kind of experiment: Minimum Inhibitory Concentration against Mycobacterium tuberculosis ATCC 35828 for PZA resistant form. It is filed as functional. An outline of the steps:
as §1
Consider `CCCCCC(CC)OC(=O)c1cnc(Cl)cn1` (centres undefined), for which the MIC was 1 µg/mL (≈ 3.69 µM).

The next experiment has as its system Mycobacterium tuberculosis. Description: Minimum Inhibitory Concentration for PZA resistant forms against Mycobacterium tuberculosis ATCC 35828. It counts as functional. An outline of the steps:
as §1
For the compound `CCCCCCC(C)OC(=O)c1cnc(F)cn1` (centres undefined), inhibition of growth (MIC) required 4 µg/mL (≈ 15.7 µM).

`CCCCCCOC(=O)c1cnc(F)cn1` gave an MIC of 8 µg/mL (≈ 35.4 µM).

In the case of `CCCCCCCC(C)(CCCCC)OC(=O)c1cnc(Cl)cn1` (centres undefined), inhibition of growth (MIC) required 8 µg/mL (≈ 22.5 µM).

With `CCCOC(=O)c1cnc(C)cn1`, the MIC came out at 1 µg/mL (≈ 5.55 µM).

On to `CCCCCCCOC(=O)c1cnc(C)cn1`, for which the minimal inhibitory concentration (MIC) was found to be 1 µg/mL (≈ 4.23 µM).

The compound `CCCCCCCCC(C)(CCCC)OC(=O)c1cnc(Cl)cn1` (centres undefined) gave an MIC of 8 µg/mL (≈ 22.5 µM).

Regarding `CCCCCCCCCCOC(=O)c1cnc(F)cn1`, the MIC turned out to be 4 µg/mL (≈ 14.2 µM).

`CCCCCCCCCOC(=O)c1cnc(C)cn1` registered an MIC of 2 µg/mL (≈ 7.57 µM). Compared with the last compound, the MIC is about 2-fold lower.

For `CCCCCCCCC(C)(C)OC(=O)c1cnc(Cl)cn1`, the MIC stood at 0.25 µg/mL (≈ 0.799 µM).

The compound `CCCCCCC(C)(C)OC(=O)c1cnc(Cl)cn1` registered an MIC of 0.25 µg/mL (≈ 0.878 µM).

`CCCCCCC(C)(CCCCCC)OC(=O)c1cnc(Cl)cn1`: inhibition of growth (MIC) required 0.5 µg/mL (≈ 1.41 µM).

Consider `CCCCCCCCCC(C)(C)OC(=O)c1cnc(Cl)cn1`, for which the lowest concentration to inhibit growth (MIC) was 16 µg/mL (≈ 48.9 µM).

For the compound `CCCCCC(C)(CCCCC)OC(=O)c1cnc(Cl)cn1`, inhibition of growth (MIC) required 16 µg/mL (≈ 48.9 µM).

For the compound `COC(=O)c1cnc(C)cn1`, the MIC was greater than 16 µg/mL.

As for `CCCCCCC(C)(CCCC)OC(=O)c1cnc(Cl)cn1` (centres undefined), the lowest concentration to inhibit growth (MIC) was 16 µg/mL (≈ 48.9 µM).

`CCCCCCCCC(CC)OC(=O)c1cnc(Cl)cn1` (centres undefined) had a minimum inhibitory concentration (MIC) of 0.25 µg/mL (≈ 0.799 µM).

Compound `CCCCCC(C)(CCCC)OC(=O)c1cnc(Cl)cn1` (centres undefined) came in with a minimum inhibitory concentration (MIC) of 16 µg/mL (≈ 51.1 µM).

The compound `CCCCCCC(C)(CCCCC)OC(=O)c1cnc(Cl)cn1` (centres undefined) gave an MIC of 16 µg/mL (≈ 46.9 µM).

For the compound `COC(=O)c1cnc(F)cn1`, the MIC came to 8 µg/mL (≈ 51.2 µM).

`CC(C)(OC(=O)c1cnc(Cl)cn1)c1ccccc1` came in with an MIC greater than 16 µg/mL.

Take `CCCCCCCC(OC(=O)c1cnc(Cl)cn1)C(C)(C)C` (centres undefined): it took 2 µg/mL (≈ 6.12 µM) to inhibit growth (MIC).

The compound `O=C(OCc1ccc(Br)cc1)c1cnc(Cl)cn1` showed an MIC greater than 16 µg/mL.

Take `CCCCC(OC(=O)c1cnc(Cl)cn1)c1ccccc1` (centres undefined): the MIC worked out at 8 µg/mL (≈ 26.2 µM).

On to `CC(C)(C)C(OC(=O)c1cnc(Cl)cn1)c1ccccc1` (centres undefined), for which inhibition of growth (MIC) required 16 µg/mL (≈ 52.5 µM).

For `Cc1ccc(C(C)OC(=O)c2cnc(Cl)cn2)cc1` (centres undefined), the MIC turned out to be 2 µg/mL (≈ 7.23 µM).

Consider `O=C(OCCc1ccc(Cl)cc1)c1cnc(Cl)cn1`, for which the MIC was determined as 32 µg/mL (≈ 108 µM).

As to `O=C(OC(c1ccccc1)c1ccccc1)c1cnc(Cl)cn1`, the MIC worked out at 16 µg/mL (≈ 49.3 µM).

`CCCCCCCC(OC(=O)c1cnc(Cl)cn1)C(C)C` (centres undefined) came in with an MIC of 2 µg/mL (≈ 6.39 µM).

`CCCCCCCCCCC(OC(=O)c1cnc(Cl)cn1)C(C)(C)C` (centres undefined) gave an MIC of 16 µg/mL (≈ 43.4 µM).

Turning to `CCCCCCCC(C)(CCCC)OC(=O)c1cnc(Cl)cn1` (centres undefined), inhibition of growth (MIC) required 16 µg/mL (≈ 46.9 µM).

As to `O=C(OCCc1ccccc1)c1cnc(Cl)cn1`, the MIC was found to be 4 µg/mL (≈ 15.2 µM).

As to `CC(OC(=O)c1cnc(Cl)cn1)c1ccc(Br)cc1` (centres undefined), the MIC turned out to be 16 µg/mL (≈ 46.8 µM). Against the preceding compound, the MIC is about 4-fold higher.

With `CCC(C)(CC)OC(=O)c1cnc(Cl)cn1`, the MIC came to 4 µg/mL (≈ 16.5 µM).
